These results are taken from paper PMC5330449 (ACS sustainable chemistry & engineering, 2015).

In general, EC50 refers to the concentration giving half of the maximal effect. In general, solubility refers to the concentration that dissolves in the medium under given conditions. Higher therefore signals a readily soluble substance.

One data set concerns HaCaT cells. As to the kind of experiment: Cytotoxicity, resazurin metabolic conversion, HaCaT. Type of data set: cell-based, human. In short, it runs like this: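 HaCaT keratinocytes were grown in high-glucose DMEM with 4 mM glutamine, 10% heat-inactivated FBS and penicillin/streptomycin at 37 °C under 5% CO2. After 24 h attachment in 96-well plates, cells were exposed for 24 h to test compound (1–5000 µM) in full medium. Resazurin (10% v/v) was present for the final 2 h. Absorbance was read at 570/600 nm and normalised to untreated cells. EC50 came from a logistic least-squares fit of three independent experiments run in triplicate.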
Background: Resazurin is reduced to fluorescent resorufin, in cell work by metabolically active cells.

A further data set deals with Raw 264.7 cells. As to the kind of experiment: Cytotoxicity, resazurin metabolic conversion, Raw 264.7. Type of data set: cell-based, mouse. The settings on record: for EC50: read-out: EC50, 50% decrease in cell viability. In short, it runs like this:
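Mouse Raw 264.7 macrophages were kept in IMDM with 10% non-inactivated FBS and penicillin/streptomycin at 37 °C, 5% CO2. After 24 h attachment, cells received test compound at 1–5000 µM in full medium for 24 h. Resazurin (10% v/v) was added for the last 1 h, and resorufin absorbance was read at 570/600 nm relative to untreated cells. EC50 was fitted by non-linear least squares to a logistic model, from three independent experiments in triplicate.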

Data set [1] in a line: Thermogravimetric analysis. Type of data set: physicochemical. To be noted: TGA onset, nitrogen atmosphere, 10 °C.min^-1.
Data set [2] in a line: DPPH radical scavenging assay. The settings on record: for DPPH scavenging IC50: tested up to 1 mg.mL^-1, IC50 impossible to determine; for DPPH radical scavenging (antioxidant) activity, in words: 30, 90 and 120 minutes of exposure to DPPH. In short, it runs like this: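 DPPH (250 µL of 0.91 mmol/L in methanol) was combined with 20–80 µL of a test compound stock and made up to 4 mL with methanol. Samples stood in the dark at room temperature for 30, 90 and 120 min before absorbance was read at 517 nm. Controls were DPPH without compound and ascorbic acid as positive control. Activity = (A0−A1)/A0×100, and IC50 came from scavenging-versus-concentration fits, in triplicate.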
A general note: DPPH is a stable violet radical that fades when it is reduced.

Data set [3] in a line: Water solubility from saturated aqueous solution, UV quantification. The settings on record: 25 °C, pure water; for solubility at 72 h: water, thermodynamic from solid. The data set is classed as physicochemical.
The next data set relates to Vibrio fischeri. Description: Standard Microtox liquid-phase assay. The data set is classed as cell-based, Vibrio fischeri (strain NRRL B-11177). The settings on record: for Ecotoxicity rank among the cholinium-based salts: EC50 in mmol.L^-1, Figure 2; for EC50, luminescence inhibition: 30 min of exposure, 15 °C, Passino's classification. The procedure, abridged: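 Vibrio fischeri NRRL B-11177 was tested by the standard 81.9% liquid-phase protocol at 15 °C. Aqueous dilutions (0–81.9 wt% of stock) were used, with stock concentration corrected for water content by Karl Fischer titration. Luminescence was read after 5, 15 and 30 min and compared with a blank. EC50 and 95% confidence intervals were fitted to a logistic equation by non-linear least squares.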

The test system of data set [4] is Raw 264.7 macrophages stimulated with LPS. As to the kind of experiment: Inhibition of LPS-induced NO production in macrophages. The data set is classed as cell-based, mouse. To be noted: 100 μM and 50 μM, pre-treated 1 hour, LPS 1 μg.mL^-1.
The conditions of data set [5]: cited from earlier work.
For data set [6] the following is noted: 25 °C; ref Queimada et al. 39; cited from earlier work.
Where [7] appears, read: read-out: EC50, 50% decrease in cell viability, 24 hours of exposure.
[8] abbreviates: Raw 264.7, 24 hours of exposure.
The mark [9] stands for this setting: Homo sapiens, 24 h, read-out: EC50, 50% decrease in cell viability.

Each structure is given as a SMILES string. Values after ≈ are worked out from the molar mass of the structure shown. Like-named read-outs stand apart in the source and are kept apart here. Marks after values point to notes of the source that are not given here.

In the case of `O=C(O)c1cc(O)c(O)c(O)c1` [[Chol][Gal], (2-hydroxyethyl) trimethylammonium 3,4,5-trihydroxybenzoate], the concentration giving a half-maximal response (EC50) with HaCaT cells (setting [7]) amounted to 304 µM; with Raw 264.7 cells (setting [8]), 836 µM.

For `O=C(O)/C=C/c1ccc(O)c(O)c1` [[Chol][Caf], (2-hydroxyethyl) trimethylammonium (E)-3-(3,4-dihydroxyphenyl)acrylate], the concentration for a half-maximal effect (EC50) stood at 1790 µM with HaCaT cells (setting [7]) and 2340 µM with Raw 264.7 cells (setting [8]).

For `C[N+](C)(C)CCO.O=C([O-])c1ccccc1O` [[Chol][Sal], (2-hydroxyethyl) trimethylammonium 2-hydroxybenzoate, reference compound], the “Temperature of decomposition (Td)” value in data set [1] is 226.0 ºC. In addition, the “DPPH scavenging IC50” value in data set [2] was over 1000 µg/mL. Further, in data set [3], the “Water solubility ± std” value is recorded as “Completely miscible”. Further, in the data set on Vibrio fischeri, the “Ecotoxicity rank among the cholinium-based salts” value is “most toxic”.

The compound `O=C(O)/C=C/c1ccc(O)c(O)c1` [caffeic acid, reference compound] came in with a solubility at 72 h in data set [3] of 3.84 ± 0.04 mM (≈ 692 µg/mL). Moreover, the EC50 in the data set with HaCaT cells (setting [9]) is 1800 µM; in the data set on Raw 264.7 cells (Mus musculus, RAW264.7, 24 h), 2000 µM.

Turning to `C[N+](C)(C)CCO.O=C([O-])/C=C/c1ccc(O)c(O)c1` [[Chol][Caf], (2-hydroxyethyl) trimethylammonium (E)-3-(3,4-dihydroxyphenyl)acrylate], the “Effect on LPS-induced NO production” value in [4] is “significantly inhibit the LPS-induced NO increase”.

Turning to `C[N+](C)(C)CCO.[Cl-]` [cholinium chloride, Cholinium chloride], the Decomposition temperature result in [5] is on record as “circa 305 ºC”.

As to `COc1cc(C(=O)[O-])cc(OC)c1O.C[N+](C)(C)CCO` [[Chol][Syr], (2-hydroxyethyl) trimethylammonium 4-hydroxy-3,5-dimethoxybenzoate], the “Temperature of decomposition (Td)” value in data set [1] is given as 178.9 ºC. For the same compound, the “Water solubility ± std” value in data set [3] stood at 2793.71 ± 17.98 mM.

`C[N+](C)(C)CCO.C[N+](C)(C)CCO.O=c1oc2c(O)c([O-])cc3c(=O)oc4c(O)c([O-])cc1c4c23` [[Chol]2[Ell], di((2-hydroxyethyl)trimethylammonium) 3,8-dihydroxy-5,10-dioxo-5,10-dihydrochromeno[5,4,3-cde]chromene-2,7-bis(olate)]: the entries for the “Temperature of decomposition (Td)” value in [1] and in data set [1] (listed as [Chol]2 [Ell]) were 265 ºC and 265.0 ºC, respectively. Further, in data set [2], the “DPPH radical scavenging (antioxidant) activity, in words” value is “highest antioxidant activity”. In addition, the “Effect on LPS-induced NO production” value in [4] is “significantly inhibit the LPS-induced NO increase”. In addition, in data set [3], the “Water solubility ± std” value worked out at 622.97 ± 36.98 mM. Besides, the “Cell viability at maximum concentration achieved” value in the data set with HaCaT cells (125 µM) is reported as “not observed a decrease in the cell viability”; with Raw 264.7 cells (125 µM, Raw 264.7), “not observed a decrease in the cell viability”.

For the compound `O=C(O)c1cc(O)c(O)c(O)c1` [gallic acid, 3,4,5-trihydroxybenzoic acid, reference compound], the “Temperature of decomposition (Td)” value in data set [1] is 262.5 ºC. Also, in data set [4], the “Effect on LPS-induced NO production” value was “neither [Chol][Gal] nor gallic acid decrease the LPS-induced NO production”. The amount in solution in [3] (solubility at 72 h) came to 71.3 ± 2.7 mM (≈ 12100 µg/mL). In addition, the EC50 is 267 µM in the data set with HaCaT cells (setting [9]) and 591 µM with Raw 264.7 cells (Mus musculus, RAW264.7, 24 h).

In the case of `O=C(O)c1ccccc1O` [salicylic acid, reference compound], the “Temperature of decomposition (Td)” value in data set [1] is recorded as 183.9 ºC. The “DPPH scavenging IC50” value in [2] was over 1000 µg/mL.

On to `COc1cc(C(=O)[O-])ccc1O.C[N+](C)(C)CCO` [[Chol][Van], (2-hydroxyethyl) trimethylammonium 4-hydroxy-3-methoxybenzoate], for which, in [1], the “Temperature of decomposition (Td)” value was 186.8 ºC. In [2], the “DPPH radical scavenging (antioxidant) activity, in words” value is on record as “significantly higher DPPH radical scavenging activity than vanillic acid”. Moreover, in the data set with Vibrio fischeri, the “EC50, luminescence inhibition” value was over 1000 µg/mL.

Regarding `C[N+](C)(C)CCO.O=C([O-])c1cc(O)c(O)c(O)c1` [[Chol][Gal], (2-hydroxyethyl) trimethylammonium 3,4,5-trihydroxybenzoate], the “Temperature of decomposition (Td)” value in data set [1] is given as 185.3 ºC. Further, the “Effect on LPS-induced NO production” value in [4] is “neither [Chol][Gal] nor gallic acid decrease the LPS-induced NO production”. Besides, the “Water solubility ± std” value in [3] came out at 2402.27 ± 6.09 mM. For the same compound, in the data set with Vibrio fischeri, the “EC50, luminescence inhibition” value is over 1000 µg/mL and the “Ecotoxicity rank among the cholinium-based salts” value is “less toxic”.

For the compound `O=c1oc2c(O)c(O)cc3c(=O)oc4c(O)c(O)cc1c4c23` [ellagic acid, reference compound], in [1], the “Temperature of decomposition (Td)” value is listed as 472.6 ºC. The “Water solubility ± std” value in [6] is given as 1.26E-02 ± 3.31E-04 ^b mmol.L^-1.

Regarding `COc1cc(C(=O)O)ccc1O` [vanillic acid, reference compound], in [1], the “Temperature of decomposition (Td)” value was 233.7 ºC.
